In ChEMBL document CHEMBL1143542, “Structure-activity relationships of bivalent aminoglycosides and evaluation of their microbiological activities” (2005):
Values after ≈ are worked out from the molar mass of the structure shown.

What was measured:
Pseudomonas aeruginosa [1] = test: (§1) Susceptibility testing against Pseudomonas aeruginosa PAE_NUH05; R=Resistant; type: functional, organism-based
Method in brief: (§2)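 Disk diffusion susceptibility profiling of P. aeruginosa reference and clinical isolates against empirically used antipseudomonal antibiotics. Each isolate was categorised as susceptible, intermediate or resistant.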

Pseudomonas aeruginosa [2] = test: (§3) Susceptibility testing against Pseudomonas aeruginosa PAE_NUH06; R=Resistant; type: functional, organism-based; method in brief: as §2
Pseudomonas aeruginosa [3] = test: (§4) Susceptibility testing against Pseudomonas aeruginosa PAE_NUH20; S=Susceptible; type: functional, organism-based
Method in brief: (§5)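 Disk diffusion susceptibility profiling against a panel of empirically used antipseudomonal antibiotics. Each strain was categorised as susceptible (S) or intermediate (I).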

Pseudomonas aeruginosa [4] = test: (§6) Susceptibility testing against Pseudomonas aeruginosa PAE_NUH02; R=Resistant; type: functional, organism-based; method in brief: as §2
Pseudomonas aeruginosa [5] = test: Susceptibility testing against Pseudomonas aeruginosa PAE_NUH18; R=Resistant; type: functional, organism-based; method in brief: as §2
Pseudomonas aeruginosa [6] = test: (§7) Susceptibility testing against Pseudomonas aeruginosa PAE_NUH03; R=Resistant; type: functional, organism-based; method in brief: as §2
Pseudomonas aeruginosa [7] = test: Susceptibility testing against Pseudomonas aeruginosa PAE_NUH19; R=Resistant; type: functional, organism-based; method in brief: as §2
Pseudomonas aeruginosa [8] = test: (§8) Susceptibility testing against Pseudomonas aeruginosa PAE_NUH17; S=Susceptible; type: functional, organism-based; method in brief: as §5
Pseudomonas aeruginosa [9] = test: Susceptibility testing against Pseudomonas aeruginosa PAE_NUH25; R=Resistant; type: functional, organism-based; method in brief: as §2
Pseudomonas aeruginosa [10] = test: (§9) Susceptibility testing against Pseudomonas aeruginosa PAE_NUH01; R=Resistant; type: functional, organism-based; method in brief: as §2
Pseudomonas aeruginosa [11] = test: Susceptibility testing against Pseudomonas aeruginosa ATCC 27853; R=Resistant; type: functional, organism-based; method in brief: as §2
Pseudomonas aeruginosa [12] = test: Susceptibility testing against Pseudomonas aeruginosa PAE_NUH23; I=Intermediate; type: functional, organism-based; method in brief: as §2
Pseudomonas aeruginosa [13] = test: Susceptibility testing against Pseudomonas aeruginosa PAE_NUH24; I=Intermediate; type: functional, organism-based; method in brief: as §2
Pseudomonas aeruginosa [14] = test: Susceptibility testing against Pseudomonas aeruginosa PAE_NUH21; I=Intermediate; type: functional, organism-based; method in brief: as §5
Pseudomonas aeruginosa [15] = test: Susceptibility testing against Pseudomonas aeruginosa PAE_NUH07; R=Resistant; type: functional, organism-based; method in brief: as §2
Pseudomonas aeruginosa [16] = test: Susceptibility testing against Pseudomonas aeruginosa PAE_NUH22; I=Intermediate; type: functional, organism-based; method in brief: as §5
Pseudomonas aeruginosa [17] = test: (§10) Susceptibility testing against Pseudomonas aeruginosa PAE_NUH04; R=Resistant; type: functional, organism-based; method in brief: as §2
Pseudomonas aeruginosa [18] = test: as §8; type: functional
Pseudomonas aeruginosa [19] = test: as §1; type: functional
Pseudomonas aeruginosa [20] = test: Minimum inhibitory concentration against Pseudomonas aeruginosa ATCC 27853; Range is 0.25-1; type: functional
Pseudomonas aeruginosa [21] = test: Susceptibility testing against Pseudomonas aeruginosa PAE_NUH23; R=Resistant; type: functional
Escherichia coli = test: In vitro minimum inhibitory concentration against Escherichia coli ATCC 25922; Range is 0.25-1; type: functional
Pseudomonas aeruginosa [22] = test: Susceptibility testing against Pseudomonas aeruginosa PAE_NUH07; S=Susceptible; type: functional; method in brief: as §5
Pseudomonas aeruginosa [23] = test: as §3; type: functional
Pseudomonas aeruginosa [24] = test: Susceptibility testing against Pseudomonas aeruginosa PAE_NUH21; S=Susceptible; type: functional
Enterococcus faecalis = test: In vitro minimum inhibitory concentration against Enterococcus faecalis 29212; range is 8-32 ug/ml; type: functional
Method in brief: (§11)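 Broth microdilution following CLSI M100-S12. Stocks were 10 mg/mL in water, diluted in Mueller–Hinton broth to a top level of 128, then serially 2-fold in plates. Bacteria in cation-adjusted Mueller–Hinton broth were mixed 1:1 with drug and incubated 16–20 h at 35 °C. MIC was the lowest concentration with no visible growth. Run in duplicate with no-antibiotic and no-inoculum (sterility) controls.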

Pseudomonas aeruginosa [25] = test: Susceptibility testing against Pseudomonas aeruginosa PAE_NUH18; S=Susceptible; type: functional
Pseudomonas aeruginosa [26] = test: Minimum inhibitory concentration against Pseudomonas aeruginosa PAO-1; Range is 0.25-1; type: functional
Pseudomonas aeruginosa [27] = test: as §10; type: functional
Pseudomonas aeruginosa [28] = test: Susceptibility testing against Pseudomonas aeruginosa PAE_NUH24; S=Susceptible; type: functional
Pseudomonas aeruginosa [29] = test: as §7; type: functional
Pseudomonas aeruginosa [30] = test: Susceptibility testing against Pseudomonas aeruginosa PAE_NUH25; S=Susceptible; type: functional
Staphylococcus aureus [31] = test: In vitro minimum inhibitory concentration against Staphylococcus aureus ATCC 29213; Range is 0.12-1; type: functional
Pseudomonas aeruginosa [32] = test: Susceptibility testing against Pseudomonas aeruginosa PAE_NUH19; S=Susceptible; type: functional
Pseudomonas aeruginosa [33] = test: Susceptibility testing against Pseudomonas aeruginosa PAE_NUH22; S=Susceptible; type: functional
Staphylococcus aureus [34] = test: In vitro minimum inhibitory concentration against Staphylococcus aureus MRSA 3359; type: functional; method in brief: as §11
Pseudomonas aeruginosa [35] = test: Minimum inhibitory concentration against Pseudomonas aeruginosa ATCC 27853; type: functional; method in brief: as §11
Pseudomonas aeruginosa [36] = test: as §6; type: functional
Pseudomonas aeruginosa [37] = test: as §9; type: functional
Pseudomonas aeruginosa [38] = test: as §4; type: functional

Compound: O=C(N[C@H](CO)[C@H](O)c1ccc([N+](=O)[O-])cc1)C(Cl)Cl
- Activity (Pseudomonas aeruginosa [1]): Resistant
- Activity (Pseudomonas aeruginosa [2]): Resistant
- Activity (Pseudomonas aeruginosa [3]): Susceptible
- Activity (Pseudomonas aeruginosa [4]): Resistant
- Activity (Pseudomonas aeruginosa [5]): Resistant
- Activity (Pseudomonas aeruginosa [6]): Resistant
- Activity (Pseudomonas aeruginosa [7]): Resistant
- Activity (Pseudomonas aeruginosa [8]): Susceptible
- Activity (Pseudomonas aeruginosa [9]): Resistant
- Activity (Pseudomonas aeruginosa [10]): Resistant
- Activity (Pseudomonas aeruginosa [11]): Resistant
- Activity (Pseudomonas aeruginosa [12]): I
- Activity (Pseudomonas aeruginosa [13]): I
- Activity (Pseudomonas aeruginosa [14]): I
- Activity (Pseudomonas aeruginosa [15]): Resistant
- Activity (Pseudomonas aeruginosa [16]): I
- Activity (Pseudomonas aeruginosa [17]): Resistant

Compound: NC[C@H]1O[C@H](O[C@H]2[C@H](O)[C@@H](O[C@H]3O[C@H](CO)[C@@H](O)[C@H](N)[C@H]3O)[C@H](N)C[C@@H]2N)[C@H](N)C[C@@H]1O [TOBRAMYCIN]
- MIC (Pseudomonas aeruginosa [18]): 1 µg/mL (≈ 2.14 µM)
- MIC (Pseudomonas aeruginosa [19]): 100 µg/mL (≈ 214 µM)
- MIC (Pseudomonas aeruginosa [20]): 1 µg/mL (≈ 2.14 µM)
- MIC (Pseudomonas aeruginosa [21]): > 32 µg/mL
- MIC (Escherichia coli): 1 µg/mL (≈ 2.14 µM)
- MIC (Pseudomonas aeruginosa [22]): 6.3 µg/mL (≈ 13.5 µM)
- MIC (Pseudomonas aeruginosa [23]): 100 µg/mL (≈ 214 µM)
- MIC (Pseudomonas aeruginosa [24]): 1 µg/mL (≈ 2.14 µM)
- MIC (Enterococcus faecalis): 32 µg/mL (≈ 68.4 µM)
- MIC (Pseudomonas aeruginosa [25]): 0.5 µg/mL (≈ 1.07 µM)
- MIC (Pseudomonas aeruginosa [26]): 1 µg/mL (≈ 2.14 µM)
- MIC (Pseudomonas aeruginosa [27]): 100 µg/mL (≈ 214 µM)
- MIC (Pseudomonas aeruginosa [28]): 1 µg/mL (≈ 2.14 µM)
- MIC (Pseudomonas aeruginosa [29]): 50 µg/mL (≈ 107 µM)
- MIC (Pseudomonas aeruginosa [30]): 0.5 µg/mL (≈ 1.07 µM)
- MIC (Staphylococcus aureus [31]): 1 µg/mL (≈ 2.14 µM)
- MIC (Pseudomonas aeruginosa [32]): 0.5 µg/mL (≈ 1.07 µM)
- MIC (Pseudomonas aeruginosa [33]): 0.25 µg/mL (≈ 0.535 µM)
- MIC (Staphylococcus aureus [34]): > 64 µg/mL
- MIC (Pseudomonas aeruginosa [35]): 1 µg/mL (≈ 2.14 µM)
- MIC (Pseudomonas aeruginosa [36]): 50 µg/mL (≈ 107 µM)
- MIC (Pseudomonas aeruginosa [37]): > 200 µg/mL
- MIC (Pseudomonas aeruginosa [38]): 2 µg/mL (≈ 4.28 µM)
